From ChEMBL document CHEMBL1131454 (J Med Chem, 1998)

Columns and labels:
[1] = target: T1, Glucocorticoid receptor (Homo sapiens, UniProt P04150)
T1 sequence (P04150 whole entry): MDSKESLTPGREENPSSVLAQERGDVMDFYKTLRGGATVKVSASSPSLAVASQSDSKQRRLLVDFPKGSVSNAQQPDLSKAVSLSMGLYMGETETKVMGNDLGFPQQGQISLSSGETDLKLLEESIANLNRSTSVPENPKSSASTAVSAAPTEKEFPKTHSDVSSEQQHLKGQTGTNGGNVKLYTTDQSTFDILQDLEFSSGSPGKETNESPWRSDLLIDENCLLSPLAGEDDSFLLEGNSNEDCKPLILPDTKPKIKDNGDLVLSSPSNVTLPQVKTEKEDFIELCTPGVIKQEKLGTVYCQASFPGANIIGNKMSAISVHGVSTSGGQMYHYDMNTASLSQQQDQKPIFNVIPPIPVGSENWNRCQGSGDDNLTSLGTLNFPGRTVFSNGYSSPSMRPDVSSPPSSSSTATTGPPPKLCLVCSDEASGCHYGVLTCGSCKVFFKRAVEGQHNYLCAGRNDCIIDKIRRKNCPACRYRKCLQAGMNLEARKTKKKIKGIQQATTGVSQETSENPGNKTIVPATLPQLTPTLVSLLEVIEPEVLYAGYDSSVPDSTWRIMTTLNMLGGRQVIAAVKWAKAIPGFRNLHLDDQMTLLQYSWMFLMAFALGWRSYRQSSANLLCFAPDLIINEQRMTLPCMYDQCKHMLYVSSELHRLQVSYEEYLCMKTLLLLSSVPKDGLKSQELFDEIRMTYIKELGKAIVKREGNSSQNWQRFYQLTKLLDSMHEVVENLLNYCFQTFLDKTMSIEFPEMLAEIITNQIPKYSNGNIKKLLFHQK

[2] = target: T2, Androgen receptor (Homo sapiens, UniProt P10275)
T2 sequence (P10275 whole entry): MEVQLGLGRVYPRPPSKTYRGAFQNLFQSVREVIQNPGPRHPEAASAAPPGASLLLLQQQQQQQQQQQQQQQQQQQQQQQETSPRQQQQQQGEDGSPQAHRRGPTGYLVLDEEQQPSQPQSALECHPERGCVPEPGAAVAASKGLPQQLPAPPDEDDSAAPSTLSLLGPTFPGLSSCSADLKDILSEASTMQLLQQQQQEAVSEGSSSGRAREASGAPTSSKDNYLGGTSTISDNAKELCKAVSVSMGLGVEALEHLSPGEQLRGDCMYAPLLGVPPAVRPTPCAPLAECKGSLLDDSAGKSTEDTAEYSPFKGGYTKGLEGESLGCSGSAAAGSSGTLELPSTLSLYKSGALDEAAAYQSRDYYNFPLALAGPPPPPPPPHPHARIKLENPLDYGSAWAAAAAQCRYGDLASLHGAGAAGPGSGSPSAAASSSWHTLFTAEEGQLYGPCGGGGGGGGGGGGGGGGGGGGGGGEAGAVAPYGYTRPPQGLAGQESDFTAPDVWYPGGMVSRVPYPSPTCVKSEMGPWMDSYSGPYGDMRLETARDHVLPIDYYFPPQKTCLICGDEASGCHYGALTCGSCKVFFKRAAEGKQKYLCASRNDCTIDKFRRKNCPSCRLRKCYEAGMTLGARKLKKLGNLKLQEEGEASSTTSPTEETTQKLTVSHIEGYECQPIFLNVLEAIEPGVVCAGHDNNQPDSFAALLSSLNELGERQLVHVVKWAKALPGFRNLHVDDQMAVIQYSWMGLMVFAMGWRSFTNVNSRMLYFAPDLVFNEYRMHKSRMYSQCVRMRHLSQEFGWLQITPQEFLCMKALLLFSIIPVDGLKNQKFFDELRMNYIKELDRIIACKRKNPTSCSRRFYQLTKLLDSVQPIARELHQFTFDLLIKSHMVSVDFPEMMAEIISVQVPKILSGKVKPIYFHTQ

[3] = target: T3, Progesterone receptor (Homo sapiens, UniProt P06401); experiment: The binding affinity on Human progesterone receptor (hPR-A) using progesterone as radioligand.
T3 sequence (P06401 whole entry): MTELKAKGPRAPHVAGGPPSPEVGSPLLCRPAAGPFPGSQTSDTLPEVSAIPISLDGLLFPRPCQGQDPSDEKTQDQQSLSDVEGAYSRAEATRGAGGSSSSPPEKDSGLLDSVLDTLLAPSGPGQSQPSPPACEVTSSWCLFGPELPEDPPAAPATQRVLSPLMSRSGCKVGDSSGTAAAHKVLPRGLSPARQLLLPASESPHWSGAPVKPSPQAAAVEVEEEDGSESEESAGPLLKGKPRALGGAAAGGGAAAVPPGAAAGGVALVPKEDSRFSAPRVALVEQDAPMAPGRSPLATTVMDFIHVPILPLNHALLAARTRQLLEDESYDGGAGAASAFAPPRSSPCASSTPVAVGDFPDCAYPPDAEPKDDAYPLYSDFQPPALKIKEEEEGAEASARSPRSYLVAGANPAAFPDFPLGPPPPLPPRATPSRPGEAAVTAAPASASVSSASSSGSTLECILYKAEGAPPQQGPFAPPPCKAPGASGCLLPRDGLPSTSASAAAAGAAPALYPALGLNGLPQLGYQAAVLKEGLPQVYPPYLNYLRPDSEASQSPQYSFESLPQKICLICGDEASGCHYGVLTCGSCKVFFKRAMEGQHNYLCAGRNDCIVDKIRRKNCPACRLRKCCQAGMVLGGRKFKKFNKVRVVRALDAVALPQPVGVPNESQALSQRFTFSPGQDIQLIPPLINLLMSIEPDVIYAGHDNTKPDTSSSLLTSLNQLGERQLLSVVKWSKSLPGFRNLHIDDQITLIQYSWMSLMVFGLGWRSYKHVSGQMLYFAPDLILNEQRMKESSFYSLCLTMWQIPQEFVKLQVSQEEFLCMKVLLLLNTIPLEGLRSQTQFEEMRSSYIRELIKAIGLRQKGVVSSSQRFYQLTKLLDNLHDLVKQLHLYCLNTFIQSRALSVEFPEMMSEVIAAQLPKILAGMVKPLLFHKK

[4] = target: Estrogen receptor (Homo sapiens, UniProt Q92731+P03372); experiment: Antagonistic activity was determined in Human estrogen receptor(hER) of CV-1 cells in cotransfection assay.; assay type: functional, cell-based
[5] = target: T4, Progesterone receptor (Homo sapiens) (UniProt P06401); experiment: Human progesterone receptor (hPR) antagonist efficacy was determined as a function (%) of maximal inhibition of progesterone at EC50 value.; assay type: functional
T4 sequence (whole entry): T3 sequence (P06401 whole entry)
Summary of the method: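 hPR antagonist-mode cotransfection in CV-1 cells transiently transfected by calcium phosphate coprecipitation with hPR plasmid, MTV-LUC reporter, pRS-β-Gal and filler DNA. […] Values come from one, two, or at least three experiments in triplicate.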

[6] = target: T1, Glucocorticoid receptor; remark: listed apart in the source
[7] = target: T2, Androgen receptor; remark: listed apart in the source

Structure (SMILES) | IC50 [1] [µM] | IC50 [2] [µM] | Ki [3] [µM] | IC50 [4] [µM] | Efficacy [5] [%] | Ki [6] [µM] | Ki [7] [µM]
CC1=CC(C)(C)Nc2ccc3c(c21)C(c1ccc(Cl)c(C)c1)Oc1ccccc1-3 (centres undefined) | 0.275 | 1.43 | 0.0012 | 1.22 | < 20 | 0.147 | 1.86
CC1=CC(C)(C)Nc2ccc3c(c21)C(c1cc(Cl)cc(Cl)c1)Oc1ccccc1-3 (centres undefined) | 0.225 | 1.09 | 0.0017 | > 10 | < 20 | 0.1 | 2.58
CC1=CC(C)(C)Nc2ccc3c(c21)C(c1ccc(C)c(F)c1)Oc1ccccc1-3 (centres undefined) | 0.185 | 1.22 | 0.0018 | 1.449 | < 20 | 0.06 | 1.58
CC1=CC(C)(C)Nc2ccc3c(c21)C(c1cccc(Br)c1)Oc1ccccc1-3 (centres undefined) | 0.266 | 0.401 | 0.0011 | 1.095 | 41 | 0.034 | 2.14
CC1=CC(C)(C)Nc2ccc3c(c21)C(c1cccc(Cl)c1)Oc1ccccc1-3 (centres undefined) | 0.136 | 0.253 | 0.00043 | 1.48 | 37 | 0.058 | 1.53
CC1=CC(C)(C)Nc2ccc3c(c21)C(c1cccc(C(F)(F)F)c1)Oc1ccccc1-3 (centres undefined) | 0.505 | 0.315 | 0.0026 | 1.537 | < 20 | 0.044 | 0.795
CC1=CC(C)(C)Nc2ccc3c(c21)C(c1ccc(Cl)cc1)Oc1ccccc1-3 (centres undefined) | 0.339 | 1.55 | 0.0007 | 1.803 | 31 | 0.152 | 2.68
CC1=CC(C)(C)Nc2ccc3c(c21)C(c1ccc(C)cc1)Oc1ccccc1-3 (centres undefined) | 0.294 | 1.24 | 0.0023 | 2.395 | 38 | 0.08 | 2.33

More lines, now with the values ahead:

IC50 [1] [µM] | IC50 [2] [µM] | Ki [3] [µM] | IC50 [4] [µM] | Efficacy [5] [%] | Ki [6] [µM] | Ki [7] [µM] | Structure (SMILES)
0.115 | 0.481 | 0.00055 | > 10 | 42 | 0.067 | > 10 | CC1=CC(C)(C)Nc2ccc3c(c21)C(c1ccc(Br)cc1)Oc1ccccc1-3 (centres undefined)
0.08 | 0.946 | 0.0034 | 2.632 | 42 | 0.059 | 5.83 | CC1=CC(C)(C)Nc2ccc3c(c21)C(c1ccc(Cl)c(Cl)c1)Oc1ccccc1-3 (centres undefined)
0.166 | 1.24 | 0.00087 | 1.037 | 31 | 0.042 | 3.5 | CC1=CC(C)(C)Nc2ccc3c(c21)C(c1cc(C)cc(Br)c1)Oc1ccccc1-3 (centres undefined)
0.171 | 2.21 | 0.00041 | 1.449 | < 20 | 0.039 | 1.46 | CC1=CC(C)(C)Nc2ccc3c(c21)C(c1ccc(Cl)c(F)c1)Oc1ccccc1-3 (centres undefined)
